Test results published in PubChem BioAssay AID449757 (Broad Institute, 2010).
Active and inactive are the calls of the source.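 Rule for the calls: active = compounds whose fitted caspase activation midpoint falls no more than tenfold above the top tested dose; inconclusive = flat fit with activity between 30 and 70 percent, or failed fit; inactive = the rest.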

Tested on: MEF Flag-A1-IRES-BIM, caspase-Glo luminescence, 3 h
Experiment: Caspase-Glo signal, Flag-A1-IRES-BIM MEF cells – cell-based, alternate construct, luminescence, A1 (Bcl2A1) inhibitor project, dose response (AID 449757)
How it was run: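 System: Flag-A1-IRES-BIM-primed MEF cells; Doses: 100 nL compound added per well by pin transfer; Times: 3 h at 37 °C, then 1 h detection at room temperature; Measured by: luminescent caspase activity measurement with CaspaseGlo reagent.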

| Compound | AC50 |
| --- | --- |
| CCOC(=O)c1c(C)oc2c1c(CN1CCN(C(=O)OCC)CC1)c(O)c1ccccc12 | 7.15 µM |
| COc1ccc(-c2cc3ccccc3oc2=O)cc1NC(=S)NC(=O)c1ccc2c(c1)OCCO2 | 6.36 µM |
| O=C(N=Nc1c(O)[nH]c2ccc([N+](=O)[O-])cc12)c1cc(-c2ccccc2Cl)nc2ccccc12 | > 35 µM (inactive) |
| COc1ccc(-c2c(C#N)c(N)nc(Sc3ccc(Cl)cc3)c2C#N)cc1 | > 35 µM (inactive) |
| O=C(CN(c1ccc(Br)cc1)S(=O)(=O)c1ccc(Cl)c([N+](=O)[O-])c1)NCCc1ccccc1 | > 35 µM (inactive) |
| O=c1c(Cl)c(Cl)cnn1Cc1ccccc1Cl | > 35 µM (inactive) |
| CCOc1ccc(NC(=S)NC(=O)/C=C/c2ccc(C)cc2)c([N+](=O)[O-])c1 | 21 µM |
| CCOc1ccc(OCC(=O)N(CCC2=CCCCC2)c2c(N)n(Cc3ccccc3)c(=O)[nH]c2=O)cc1 | 20.9 µM |
| COCc1cc(C)nc(SCC(=O)Nc2nc(C)cs2)c1C#N | > 35 µM (inactive) |
| CCc1ccc(Nc2n[n+](-c3ccccc3)c(/C=C/c3ccccc3)s2)cc1 | 10.3 µM |
| CC[C@H]1CN2CCc3cc(OC)c(OC)cc3[C@@H]2C[C@@H]1C[C@H]1NCCc2cc(OC)c(OC)cc21 | > 35 µM (inactive) |
| COc1cc(/C=C(/C#N)c2nc3ccccc3[nH]2)ccc1OCC(=O)Nc1ccccc1C | 6.32 µM |
| Cc1ccc(S(=O)(=O)N(C)Cc2ccc(C(=O)N/N=C/c3ccc(OC(F)F)cc3)cc2)cc1 | > 35 µM (inactive) |
| O=C(NCc1ccccc1Br)c1cccc2c1C(=O)c1ccc(-c3ccc(OC(F)(F)F)cc3)cc1S2(=O)=O | > 35 µM (inactive) |
| COC(=O)c1ccc2c(=O)n(Cc3ccc4c(c3)OCO4)c(=S)[nH]c2c1 | > 35 µM (inactive) |
| CCCCNC(=O)c1ccc(Cn2c(=S)[nH]c3c([nH]c4ccc(OC)cc43)c2=O)cc1 | 4.77 µM |
| Cc1nn(Cc2c(Cl)cccc2Cl)c(C)c1NC(=O)c1cn(-c2ccccc2)nc1-c1ccccc1 | 19.2 µM |
| O=C(Oc1cccc(/C=N/Nc2nc(Nc3ccccc3)nc(N3CCOCC3)n2)c1)c1ccco1 | > 35 µM (inactive) |
| CN(c1ccccc1)c1ccc(/C=C/[N+](=O)[O-])cc1 | 10.2 µM |
| CCn1c(SCC(=O)c2ccccc2)nnc1-c1cc2cc(Br)ccc2o1 | > 35 µM (inactive) |
| O=C(NCc1ccccc1Cl)c1cccc2c1C(=O)c1ccc(-c3ccc(OC(F)(F)F)cc3)cc1S2(=O)=O | > 35 µM (inactive) |
| O=S1(=O)CCOC[C@H](CC2CCCCC2)N1Cc1cccc(Cl)c1 | > 35 µM (inactive) |

| Compound | AC50 |
| --- | --- |
| CC(C)c1cccc(-c2ccc3c(c2)S(=O)(=O)c2cccc(C(=O)NC4CCCC4)c2C3=O)c1 | > 35 µM (inactive) |
| O=C(COc1ccc(/C=N/NC(=O)c2cc3ccccc3o2)cc1Cl)Nc1ccccc1 | 9.15 µM |
| N#C/C(=C\c1ccc(OCc2ccccc2)cc1)C(=O)Nc1nc2c(s1)CCN(Cc1ccccc1)C2 | > 35 µM (inactive) |
| Cc1cc(=O)[nH]c(SCC(=O)Nc2ccc(Br)cc2)c1C#N | > 35 µM (inactive) |
| CC(=O)Nc1ncnc2c1c(-c1ccc(Cl)cc1)nn2C(C)(C)C | > 35 µM (inactive) |
| COc1ccc2[nH]c3c(=O)n(/N=C/[C@H]4C(C)C=C(C)CC4C)c(=O)[nH]c3c2c1 (stereo partly drawn) | 11 µM |
| CCc1ccccc1NC(=O)C(CC)Sc1nc2cc3c(cc2c(=O)n1Cc1ccco1)OCO3 (stereo not drawn) | > 35 µM (inactive) |
| CCOc1cccc(C(=O)Nc2cccc(-c3nnc(-c4ccc(C)cc4)o3)c2)c1 | 8.37 µM |
| CCOC(=O)C(C(=O)OCC)c1cc(Br)c2noc3c2c1C(=O)c1ccccc1-3 | 14.8 µM |
| CCc1nn(-c2cc(Oc3cccc4ccccc34)nc(-c3ccccc3)n2)c(N)c1C#N | > 35 µM (inactive) |
| COc1ccccc1-c1cc(C(F)(F)F)nc(S(=O)(=O)CCCC(=O)N2CCOCC2)n1 | 8.31 µM |
| COc1ccccc1-c1cn[nH]c1-c1ccc(OCc2ccccc2)cc1O | > 35 µM (inactive) |
| CC1=NNC(=O)/C1=C\c1cn(-c2ccccc2)nc1-c1cccs1 | 14.2 µM |
| CC1CCc2c(sc3nc(C(C)(C)C)nc(N4CCN(C(=O)CCl)CC4)c23)C1 (stereo not drawn) | 10.2 µM |
| Cc1ccc(N(Cc2cc(=O)[nH]c3ccccc23)C(=O)CCl)cc1 | > 35 µM (inactive) |
| N#CC(C#N)=C1C=CC=CN1/C(=C\c1ccccc1Cl)C(=O)c1ccccc1 | 3.43 µM |
| CCOc1ccc(-n2c(SCC(=O)Nc3ccc(Br)cc3)nc3n[nH]c(C)c3c2=N)cc1 | 31 µM |
| COc1ccccc1C(=O)Nc1ccnn1C1CCN(Cc2cn(C)c3ccccc23)CC1 | > 35 µM (inactive) |
| O=[N+]([O-])/C=C/c1ccc2c(ccn2Cc2ccccc2)c1 | 13.4 µM |
| COc1cc(C(=O)Nc2cc3c(cc2N2CCCCC2)n(C)c(=O)n3C)cc(OC)c1OC | > 35 µM (inactive) |
| CC(C)(C)c1ccc(C(=O)Nc2ccc(O)c3c(=O)cc(-c4cccc(Cl)c4)oc23)cc1 | > 35 µM (inactive) |
| COc1ccc(Oc2cc(NC(=O)c3nn(C)cc3[N+](=O)[O-])cc([N+](=O)[O-])c2)cc1 | 21.3 µM |

| Compound | AC50 |
| --- | --- |
| COc1ccc(C(=O)/C=C/C(=O)N(CC(=O)NC2CCCCC2)Cc2cccs2)c(O)c1 | 24.5 µM |
| Cc1ccc2c(c1)C(=O)C(=O)N2Cc1ccc(Br)cc1 | > 35 µM (inactive) |
| COc1ccc(NC(=O)c2cccc3c2C(=O)c2ccc(-c4ccc(F)cc4OCc4ccccc4)cc2S3(=O)=O)cc1 | > 35 µM (inactive) |
| COc1ccc(NC(=O)C(=O)N/N=C\c2ccc(CNC(=O)C(=O)Nc3ccc(C)c(C)c3)o2)c(OC)c1 | 26.1 µM |
| Clc1ccccc1CN(Cc1ccccc1)c1ncnc2nc[nH]c12 | > 35 µM (inactive) |
| Cc1ccc(C(=O)/C=C\C(=O)c2ccc(C)cc2)cc1 | 36.7 µM |
| COc1cc(NC(=O)c2ccccc2)c(OC)cc1NC(=O)Cc1ccc(Br)cc1 | > 35 µM (inactive) |
| CN(C)C/C=C(\c1ccc(Br)cc1)c1cccnc1 | > 35 µM (inactive) |
| COc1ccc2c(c1)CCc1c(C(=O)Nc3cc(C)n(Cc4ccc(Cl)cc4)n3)noc1-2 | 21.9 µM |
| CCOc1ccc(NCc2cccn2-c2nnc(N3CCC(C(=O)NCCCN4CC(C)CC(C)C4)CC3)s2)cc1 (stereo not drawn) | > 35 µM (inactive) |
| O=C(Nc1ccc2oc(-c3ccccc3)nc2c1)c1ccccc1F | > 35 µM (inactive) |
| Cc1ccc(C(=O)/C=C/C(=O)c2ccc(C)cc2)cc1 | 5.64 µM |
| COc1ccc(C=C2C=C(C(C)(C)C)C(=O)C(C(C)(C)C)=C2)cc1OC | 3.49 µM |
| CCOc1cc(C(=O)CSc2nnc(CNc3ccc(Cl)cc3)o2)ccc1NC(=O)CC | 15.3 µM |
| COc1cc2cnc(-c3ccccc3)c(-c3cccc(C(F)(F)F)c3)c2cc1OC | > 35 µM (inactive) |
| COc1cccc(C(=O)C(C#N)=C(SC)SC)c1 | > 35 µM (inactive) |
| COc1ccc(OC)c(NC(=O)c2cc(-c3cc(C)ccc3O)n[nH]2)c1 | > 35 µM (inactive) |
| CCOCCCNC(=O)c1ccc2c(c1)N=C(CC)c1cc(Br)ccc1S2 | > 35 µM (inactive) |
| Cc1ccc(C=C2C(Cl)=C(Cl)C(Cl)=C2Cl)cc1 | 4.67 µM |
| Cc1[nH]nc2nc(SCC(=O)NCCC3=CCCCC3)n(-c3ccc(Br)cc3)c(=N)c12 | 17.1 µM |
| Cc1ccc2c(c1)c(C1=c3ccccc3=NC1=O)c(O)n2C | > 35 µM (inactive) |
| Cc1cccc(C)c1NC(=O)CSc1nc(C)c(CC(=O)c2ccc(Br)cc2)c(C)c1C#N | 28.8 µM |

| Compound | AC50 |
| --- | --- |
| O=C(N/C=N/OCc1ccc(Cl)cc1Cl)NOCc1ncc(C(F)(F)F)cc1Cl | > 35 µM (inactive) |
| O=C(Cn1c(C(F)(F)F)nc2ccccc21)N=Nc1c(O)[nH]c2ccc(Br)cc12 | 29.8 µM |
| Cc1ccc2nc(N(CCCN(C)C)C(=O)c3ccc(S(=O)(=O)N4CCc5ccccc5C4)cc3)sc2c1 | > 35 µM (inactive) |
| O=C(COc1ccccc1[N+](=O)[O-])Nc1ccc(NC(=O)c2cc3ccccc3o2)cc1 | 28.7 µM |
| COc1ccc(-c2ccc3c(c2)S(=O)(=O)c2cccc(C(=O)NC[C@@H]4CCCO4)c2C3=O)cc1OC | > 35 µM (inactive) |
| O=C(NC[C@H]1CCCO1)c1cccc2c1C(=O)c1ccc(-c3ccc(F)cc3OCc3ccccc3)cc1S2(=O)=O | > 35 µM (inactive) |
| O=C(Nc1ccc2oc(-c3ccccc3F)nc2c1)c1ccccc1F | > 35 µM (inactive) |
| C=C1/C=C(\C)[C@](C)(O)C[C@H](O)CC(=O)[C@H](O)[C@@H](O)[C@H](C)C[C@H](C)OC(=O)/C(C)=C/CC/C=C/[C@@H]2O[C@H]2C[C@H](C)C1 | > 35 µM (inactive) |
| COc1cc(CN2CCN(c3cc(C)ccc3C)CC2)ccc1O | > 35 µM (inactive) |
| CCCc1ccc(OCc2ccc(C(=O)N/N=C/c3cccc([N+](=O)[O-])c3)o2)c(OC)c1 | 6.57 µM |
| CC1(C)C[C@H](O)[C@]2(CO)[C@H](O)C[C@]3(C)C(=CCC4[C@@]5(C)CC[C@H](O)C(C)(C)C5CC[C@]43C)[C@@H]2C1 (stereo partly drawn) | > 35 µM (inactive) |
| CC(=O)[C@]1(O)Cc2c(O)c3c(c(O)c2[C@@H](O[C@H]2C[C@H](N)[C@H](O)[C@H](C)O2)C1)C(=O)c1ccccc1C3=O | > 35 µM (inactive) |
| CCc1nnc(NC(=O)CSc2nc(-c3ccccc3)cc(-c3ccc(F)cc3)c2C#N)s1 | 33.1 µM |
| COc1ccc(-c2ccc3c(c2)S(=O)(=O)c2cccc(C(=O)NCCOc4ccccc4)c2C3=O)cc1OC | > 35 µM (inactive) |
| Cn1c(=NC(=O)CCl)sc2ccccc21 | > 35 µM (inactive) |
| CC(C)CCN(C(=O)Cc1ccc(Cl)c(Cl)c1)c1c(N)n(Cc2ccccc2)c(=O)[nH]c1=O | 16.9 µM |
| COc1cc(/C=C(/C#N)c2nc3ccccc3[nH]2)ccc1OCC(=O)Nc1ccccc1C(C)C | 16.1 µM |
| CCN(C(=O)CCN1C(=O)c2ccccc2S1(=O)=O)c1ccccc1 | > 35 µM (inactive) |
| O=C(Nc1ccc2oc(-c3cccc(F)c3)nc2c1)c1ccccc1F | > 35 µM (inactive) |
| COc1ccc(OC[C@@H](O)CNC(=O)c2cccc3c2C(=O)c2ccc(-c4ccc(F)cc4OCc4ccccc4)cc2S3(=O)=O)cc1 | > 35 µM (inactive) |
| Cc1ccc(-c2nc(NC(=O)c3nn(C)cc3[N+](=O)[O-])sc2C)cc1 | 6.7 µM |
| Cc1ccc(C#N)c(SCC(=O)Nc2nccs2)n1 | > 35 µM (inactive) |
